The source made the active and inactive calls. The rule behind the calls is not given here.
Experiments:
[1] = target: Serine/threonine-protein kinase Chk2 (Homo sapiens, UniProt O96017); experiment: Inhibition of human CHK2 in presence of ATP
HCT-116 [2] = experiment: Antitumor activity against human HCT-116 cells xenografted in nude mouse assessed as reduction in Src phosphorylation at Y416 residue at 15 to 150 mg/kg/day administered via pump for 18 hrs by Reverse-Phase protein array analysis; assay type: functional, organism-based; details: dose 15-150 mg/kg/day
HCC1419 = experiment: Antiproliferative activity against human HCC1419 cells assessed as inhibition of cell proliferation incubated for 3 days by CellTiter-Glo Luminescent Cell Viability Assay; assay type: functional, cell-based; details: HCC1419, 72 h
Outline: (§1)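 Cancer cell lines seeded in 384-well plates on day 1; compound added on day 2 and left for 3 days. On day 5 all medium was aspirated, and viable cells were quantified by CellTiter-Glo luminescence, which measures cellular ATP. Dose-dependent effects on proliferation were determined.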

HCT-116 [3] = experiment: Downregulation of camptothecin-induced phospho-S810-GEF-H1 level in human HCT-116 cells at 1 uM preincubated with compound for 15 mins followed by camptothecin stimulation and measured after 20 hrs by Western blot analysis; assay type: functional, cell-based; details: time 20.25 hrs
[4] = target: T1, Proto-oncogene tyrosine-protein kinase Src (Homo sapiens, UniProt P12931); experiment: Inhibition of human SRC assessed as inhibition constant in presence of ATP
[5] = target: T2, cGMP-dependent protein kinase 1 (Homo sapiens, UniProt Q13976); experiment: Inhibition of human PRKG1 assessed as inhibition constant in presence of ATP
T2 sequence (Q13976 whole entry): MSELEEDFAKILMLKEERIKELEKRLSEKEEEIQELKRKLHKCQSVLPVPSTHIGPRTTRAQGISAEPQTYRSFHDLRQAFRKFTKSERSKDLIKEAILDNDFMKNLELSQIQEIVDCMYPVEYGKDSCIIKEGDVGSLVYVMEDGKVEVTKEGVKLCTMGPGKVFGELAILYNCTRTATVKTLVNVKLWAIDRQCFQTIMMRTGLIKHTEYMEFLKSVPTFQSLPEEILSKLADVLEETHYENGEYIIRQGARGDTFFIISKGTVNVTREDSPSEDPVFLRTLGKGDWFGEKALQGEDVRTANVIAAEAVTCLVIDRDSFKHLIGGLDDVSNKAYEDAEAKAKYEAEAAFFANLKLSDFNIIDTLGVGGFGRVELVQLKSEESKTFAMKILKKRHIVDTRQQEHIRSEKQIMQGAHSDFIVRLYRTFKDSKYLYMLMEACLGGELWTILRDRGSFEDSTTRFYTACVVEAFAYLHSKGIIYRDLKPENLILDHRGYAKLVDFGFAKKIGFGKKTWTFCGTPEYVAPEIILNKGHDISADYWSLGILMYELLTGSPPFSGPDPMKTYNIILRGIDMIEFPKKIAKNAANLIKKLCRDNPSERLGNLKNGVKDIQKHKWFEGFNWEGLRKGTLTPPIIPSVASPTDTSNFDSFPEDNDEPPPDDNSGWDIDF

HCT-116 [6] = experiment: Induction of apoptosis in human HCT-116 cells at 100 nM measured after 48 hrs by fluorescence activated cell sorter analysis; assay type: functional, cell-based
[7] = target: Serine/threonine-protein kinase PAK 4 (Homo sapiens, UniProt O96013)
[8] = target: Ribosomal protein S6 kinase alpha-3 (Homo sapiens, UniProt P51812); experiment: Inhibition of human RSK2 assessed as inhibition constant in presence of ATP
COLO 205 = experiment: Antitumor activity against human COLO 205 cells xenografted in nude mouse assessed as tumor growth inhibition at 20 mg/kg, po administered once daily for 9 to 18 days relative to control; assay type: functional; details: time 9-18 day, read-out: TGI
Outline: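 Tumor cells were implanted s.c. into the right flank of female nu/nu nude mice aged 6–8 weeks. Animals were randomized into treatment groups once tumors were established (example: day 8 postimplant, about 170 mm3, animals >22 g). Compound in 0.5% methylcellulose was given by oral gavage. Tumors were measured with calipers two to three times per week.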

NCI-H1651 = experiment: Antiproliferative activity against human NCI-H1651 cells assessed as inhibition of cell proliferation incubated for 3 days by CellTiter-Glo Luminescent Cell Viability Assay; assay type: functional, cell-based; details: NCI-H1651, 72 h; outline: as §1
HCT-116 [9] = experiment: Antitumor activity against human HCT-116 cells xenografted in nude mouse assessed as reduction in GSK3beta phosphorylation at S21 residue at 15 to 150 mg/kg/day administered via pump for 18 hrs by Reverse-Phase protein array analysis; assay type: functional, organism-based; details: dose 15-150 mg/kg/day
COLO 320DM = experiment: Inhibition of anchorage independent cell growth in human COLO 320DM cells incubated for 6 days by Alamar blue reagent based fluorescence plate reader analysis; assay type: functional; details: 144 h
[10] = target: cGMP-dependent protein kinase 1 (Homo sapiens) (UniProt Q13976); experiment: Inhibition of human PRKG1 in presence of ATP relative to control; details: concentration not given here
HCC1954 = experiment: Antiproliferative activity against human HCC1954 cells assessed as inhibition of cell proliferation incubated for 3 days by CellTiter-Glo Luminescent Cell Viability Assay; assay type: functional, cell-based; details: HCC1954, 72 h; outline: as §1
[11] = target: T3, Ribosomal protein S6 kinase alpha-1 (Homo sapiens, UniProt Q15418); experiment: Inhibition of human RSK1 assessed as inhibition constant in presence of ATP
[12] = target: Protein kinase C theta type (Homo sapiens, UniProt Q04759); experiment: Inhibition of human PKCtheta assessed as inhibition constant in presence of ATP
NCI-H1703 = experiment: Antiproliferative activity against human NCI-H1703 cells assessed as inhibition of cell proliferation incubated for 3 days by CellTiter-Glo Luminescent Cell Viability Assay; assay type: functional, cell-based; details: NCI-H1703, 72 h
Outline: (§2)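 Cells of each line were plated in 384-well plates on day 1 and exposed to compound from day 2 for 3 days. On day 5 all medium was aspirated. Viable cell number was read by CellTiter-Glo luminescence, which quantifies cellular ATP.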

HuP-T3 = experiment: Antiproliferative activity against human HuP-T3 cells assessed as inhibition of cell proliferation incubated for 3 days by CellTiter-Glo Luminescent Cell Viability Assay; assay type: functional, cell-based; details: HuP-T3, 72 h; outline: as §1
[13] = target: T3, Ribosomal protein S6 kinase alpha-1; experiment: Inhibition of human RSK1 in presence of ATP by cellular assay
[14] = target: T1, Proto-oncogene tyrosine-protein kinase Src; experiment: Inhibition of human SRC in presence of ATP by cellular assay
[15] = target: AMP-activated protein kinase (AMPK) alpha-1/beta-1/gamma-1 (Homo sapiens) (UniProt P54619+Q9Y478+Q13131); experiment: Inhibition of human AMPK alpha1/beta1/gamma1 in presence of ATP relative to control; assay type: protein-complex assay; details: concentration not given here
HCT-116 [16] = experiment: Antitumor activity against human HCT-116 cells xenografted in nude mouse assessed as reduction in MEK1 phosphorylation at S221 residue at 15 to 150 mg/kg/day administered via pump for 18 hrs by Reverse-Phase protein array analysis; assay type: functional, organism-based; details: dose 15-150 mg/kg/day
SW1990 = experiment: Antiproliferative activity against human SW1990 cells assessed as inhibition of cell proliferation incubated for 3 days by CellTiter-Glo Luminescent Cell Viability Assay; assay type: functional, cell-based; details: SW1990, 72 h; outline: as §2
LS174T = experiment: Antiproliferative activity against human LS174T cells assessed as inhibition of cell proliferation incubated for 3 days by CellTiter-Glo Luminescent Cell Viability Assay; assay type: functional, cell-based; details: 72 h; outline: as §1

T1 sequence (P12931 2-536 limits assumed): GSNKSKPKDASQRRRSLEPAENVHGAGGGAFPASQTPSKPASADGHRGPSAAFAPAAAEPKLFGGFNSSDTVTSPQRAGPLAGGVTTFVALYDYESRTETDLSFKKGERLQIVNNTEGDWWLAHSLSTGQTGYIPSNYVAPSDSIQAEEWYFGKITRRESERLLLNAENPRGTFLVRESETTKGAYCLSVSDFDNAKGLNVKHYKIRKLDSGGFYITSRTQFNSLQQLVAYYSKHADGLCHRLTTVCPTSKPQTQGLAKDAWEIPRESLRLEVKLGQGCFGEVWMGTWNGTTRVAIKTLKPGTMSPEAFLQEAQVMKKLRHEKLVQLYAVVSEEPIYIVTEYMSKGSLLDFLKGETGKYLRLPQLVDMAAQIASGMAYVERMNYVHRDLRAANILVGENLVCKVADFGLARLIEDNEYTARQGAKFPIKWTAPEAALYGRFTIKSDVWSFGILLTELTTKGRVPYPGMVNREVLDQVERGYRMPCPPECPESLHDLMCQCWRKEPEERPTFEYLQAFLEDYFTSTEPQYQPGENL
T3 sequence (Q15418 whole entry): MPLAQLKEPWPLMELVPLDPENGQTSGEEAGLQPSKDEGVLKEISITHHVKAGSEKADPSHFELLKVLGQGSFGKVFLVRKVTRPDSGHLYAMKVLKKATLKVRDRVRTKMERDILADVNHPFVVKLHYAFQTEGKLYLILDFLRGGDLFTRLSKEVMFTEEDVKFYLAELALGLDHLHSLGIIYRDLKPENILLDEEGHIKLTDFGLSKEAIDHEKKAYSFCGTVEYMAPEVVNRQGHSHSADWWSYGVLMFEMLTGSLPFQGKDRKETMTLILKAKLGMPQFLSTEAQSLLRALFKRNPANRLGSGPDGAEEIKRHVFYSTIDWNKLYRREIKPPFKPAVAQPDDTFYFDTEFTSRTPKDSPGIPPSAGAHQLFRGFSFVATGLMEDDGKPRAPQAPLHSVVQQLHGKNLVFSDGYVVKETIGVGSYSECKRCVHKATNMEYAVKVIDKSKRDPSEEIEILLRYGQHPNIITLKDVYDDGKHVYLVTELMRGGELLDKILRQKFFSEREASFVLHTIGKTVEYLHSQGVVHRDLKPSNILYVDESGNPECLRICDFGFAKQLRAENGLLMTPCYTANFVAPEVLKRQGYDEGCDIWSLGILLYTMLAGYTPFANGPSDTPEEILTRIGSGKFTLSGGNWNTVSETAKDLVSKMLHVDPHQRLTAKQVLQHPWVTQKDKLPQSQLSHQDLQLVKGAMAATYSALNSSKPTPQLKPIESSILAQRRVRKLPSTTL
Ribosomal protein S6 kinase alpha-3, sequence (P51812 whole entry): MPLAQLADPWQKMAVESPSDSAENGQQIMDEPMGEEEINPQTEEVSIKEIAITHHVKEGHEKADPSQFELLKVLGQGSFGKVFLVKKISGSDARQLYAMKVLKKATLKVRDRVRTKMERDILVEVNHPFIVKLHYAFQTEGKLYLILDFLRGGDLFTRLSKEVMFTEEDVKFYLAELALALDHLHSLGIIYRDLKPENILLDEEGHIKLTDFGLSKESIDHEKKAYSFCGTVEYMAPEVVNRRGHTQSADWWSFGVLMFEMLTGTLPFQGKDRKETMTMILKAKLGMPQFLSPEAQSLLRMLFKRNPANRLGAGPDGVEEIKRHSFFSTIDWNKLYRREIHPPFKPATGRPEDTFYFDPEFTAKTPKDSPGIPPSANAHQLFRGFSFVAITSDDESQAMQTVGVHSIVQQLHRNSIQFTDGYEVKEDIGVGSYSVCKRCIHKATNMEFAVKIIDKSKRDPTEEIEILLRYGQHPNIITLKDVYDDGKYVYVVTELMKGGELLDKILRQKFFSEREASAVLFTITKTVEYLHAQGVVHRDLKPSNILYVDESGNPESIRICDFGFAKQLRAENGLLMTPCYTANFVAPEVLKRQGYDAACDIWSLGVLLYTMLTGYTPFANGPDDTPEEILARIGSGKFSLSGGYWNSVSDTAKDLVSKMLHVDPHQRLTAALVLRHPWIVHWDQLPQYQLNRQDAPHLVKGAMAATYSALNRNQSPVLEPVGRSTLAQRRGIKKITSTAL
Protein kinase C theta type, sequence (Q04759 whole entry): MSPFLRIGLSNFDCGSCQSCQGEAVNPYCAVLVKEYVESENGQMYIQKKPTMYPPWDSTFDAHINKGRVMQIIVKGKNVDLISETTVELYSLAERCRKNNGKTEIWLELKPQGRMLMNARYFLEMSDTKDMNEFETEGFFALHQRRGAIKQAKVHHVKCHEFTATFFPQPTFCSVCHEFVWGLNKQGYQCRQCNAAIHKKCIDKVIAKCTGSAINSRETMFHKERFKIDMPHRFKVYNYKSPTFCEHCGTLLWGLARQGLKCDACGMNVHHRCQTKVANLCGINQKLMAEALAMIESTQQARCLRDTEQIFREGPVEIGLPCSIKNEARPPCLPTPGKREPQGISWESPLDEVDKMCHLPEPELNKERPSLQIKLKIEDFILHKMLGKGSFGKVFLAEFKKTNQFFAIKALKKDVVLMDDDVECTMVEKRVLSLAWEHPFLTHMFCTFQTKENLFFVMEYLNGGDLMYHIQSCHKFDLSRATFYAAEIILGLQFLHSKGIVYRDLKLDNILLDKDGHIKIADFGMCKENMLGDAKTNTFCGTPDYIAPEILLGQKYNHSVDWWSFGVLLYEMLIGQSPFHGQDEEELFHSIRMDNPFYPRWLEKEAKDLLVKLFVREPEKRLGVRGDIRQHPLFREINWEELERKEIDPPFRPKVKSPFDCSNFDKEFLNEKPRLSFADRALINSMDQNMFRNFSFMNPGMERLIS
Serine/threonine-protein kinase Chk2, sequence (O96017 whole entry): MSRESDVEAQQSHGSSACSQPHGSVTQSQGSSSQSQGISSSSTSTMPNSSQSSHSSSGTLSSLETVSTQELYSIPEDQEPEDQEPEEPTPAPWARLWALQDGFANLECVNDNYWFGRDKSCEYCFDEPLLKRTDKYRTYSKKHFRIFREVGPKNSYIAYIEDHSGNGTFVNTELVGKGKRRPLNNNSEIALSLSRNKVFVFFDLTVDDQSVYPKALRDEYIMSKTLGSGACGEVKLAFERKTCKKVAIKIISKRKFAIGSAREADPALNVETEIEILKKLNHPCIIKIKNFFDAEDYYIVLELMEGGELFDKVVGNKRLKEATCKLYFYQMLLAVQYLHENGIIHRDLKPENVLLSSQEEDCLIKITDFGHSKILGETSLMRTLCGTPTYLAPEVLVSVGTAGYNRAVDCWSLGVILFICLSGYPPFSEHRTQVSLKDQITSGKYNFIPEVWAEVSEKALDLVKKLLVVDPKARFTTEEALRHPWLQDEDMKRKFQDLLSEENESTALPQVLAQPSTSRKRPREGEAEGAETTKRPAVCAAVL
Serine/threonine-protein kinase PAK 4, sequence (O96013 whole entry, looked up): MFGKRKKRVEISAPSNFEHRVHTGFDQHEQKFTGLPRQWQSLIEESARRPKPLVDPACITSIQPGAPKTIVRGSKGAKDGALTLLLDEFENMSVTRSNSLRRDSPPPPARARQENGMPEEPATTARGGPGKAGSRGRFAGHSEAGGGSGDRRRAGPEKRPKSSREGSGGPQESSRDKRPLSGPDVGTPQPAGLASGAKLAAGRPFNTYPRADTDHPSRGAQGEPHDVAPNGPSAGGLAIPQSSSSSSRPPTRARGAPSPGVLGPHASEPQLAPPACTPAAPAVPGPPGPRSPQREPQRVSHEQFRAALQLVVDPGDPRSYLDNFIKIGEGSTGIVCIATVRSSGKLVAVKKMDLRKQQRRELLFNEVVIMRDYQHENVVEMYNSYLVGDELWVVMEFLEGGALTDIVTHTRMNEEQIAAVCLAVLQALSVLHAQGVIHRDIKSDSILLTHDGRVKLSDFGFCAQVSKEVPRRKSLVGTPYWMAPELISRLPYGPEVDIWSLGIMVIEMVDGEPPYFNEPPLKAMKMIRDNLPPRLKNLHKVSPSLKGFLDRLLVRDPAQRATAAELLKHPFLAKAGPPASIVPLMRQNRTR
AMP-activated protein kinase (AMPK) alpha-1/beta-1/gamma-1 (Homo sapiens), sequence (P54619 whole entry): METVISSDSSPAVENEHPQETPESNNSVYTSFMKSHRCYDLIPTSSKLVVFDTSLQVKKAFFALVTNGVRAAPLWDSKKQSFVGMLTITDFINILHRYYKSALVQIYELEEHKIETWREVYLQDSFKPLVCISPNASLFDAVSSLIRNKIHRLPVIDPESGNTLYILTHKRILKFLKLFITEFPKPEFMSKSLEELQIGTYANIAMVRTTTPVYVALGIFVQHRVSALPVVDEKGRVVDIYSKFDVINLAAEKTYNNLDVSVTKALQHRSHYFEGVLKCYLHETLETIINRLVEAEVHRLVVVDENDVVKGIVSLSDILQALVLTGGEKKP
AMP-activated protein kinase (AMPK) alpha-1/beta-1/gamma-1 (Homo sapiens), sequence (Q13131 whole entry partner): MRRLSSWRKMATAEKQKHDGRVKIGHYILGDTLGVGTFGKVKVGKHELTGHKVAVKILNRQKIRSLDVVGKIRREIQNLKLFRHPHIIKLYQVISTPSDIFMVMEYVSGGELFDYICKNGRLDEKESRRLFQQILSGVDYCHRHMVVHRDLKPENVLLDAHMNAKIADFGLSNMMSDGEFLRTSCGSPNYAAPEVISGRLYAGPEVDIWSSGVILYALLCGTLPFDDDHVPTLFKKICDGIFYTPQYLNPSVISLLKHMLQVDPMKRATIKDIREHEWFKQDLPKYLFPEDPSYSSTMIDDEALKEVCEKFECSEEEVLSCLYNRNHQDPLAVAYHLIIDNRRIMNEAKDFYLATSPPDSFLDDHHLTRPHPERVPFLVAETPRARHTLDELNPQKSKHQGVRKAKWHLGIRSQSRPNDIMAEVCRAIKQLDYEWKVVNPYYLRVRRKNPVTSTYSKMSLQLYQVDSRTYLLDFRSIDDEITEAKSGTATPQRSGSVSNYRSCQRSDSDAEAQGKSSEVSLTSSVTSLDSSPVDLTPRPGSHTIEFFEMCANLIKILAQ
AMP-activated protein kinase (AMPK) alpha-1/beta-1/gamma-1 (Homo sapiens), sequence (Q9Y478 2-270 partner limits assumed): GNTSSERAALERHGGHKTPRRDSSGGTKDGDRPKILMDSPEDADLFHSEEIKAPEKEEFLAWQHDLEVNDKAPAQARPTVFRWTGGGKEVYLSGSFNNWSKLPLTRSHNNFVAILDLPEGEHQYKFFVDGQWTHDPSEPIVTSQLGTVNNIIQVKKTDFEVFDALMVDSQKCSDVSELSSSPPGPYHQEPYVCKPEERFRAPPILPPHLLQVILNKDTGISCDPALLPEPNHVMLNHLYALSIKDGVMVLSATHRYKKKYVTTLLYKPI

IC50 [1]: 13 nM
IC50 (HCC1419): 0.79 nM
Ki [4]: 32 nM
Ki [5]: 15 nM
T1/2 [7]: 1.13 min
Ki [8]: 5 nM
IC50 (NCI-H1651): 20 nM
IC50 (COLO 320DM): 373 nM
inhibition [10]: 97%
IC50 (HCC1954): 0.33 nM
Ki [11]: 5 nM
Ki [12]: 10 nM
IC50 (NCI-H1703): 4.4 nM
IC50 [13]: 543 nM
IC50 [14]: 2210 nM
inhibition [15]: 101%
IC50 (SW1990): 127 nM
SMILES: Cc1nc(Nc2n[nH]c3c2CN(C(=O)N[C@H](CN(C)C)c2ccccc2)C3(C)C)c2sccc2n1 [PF-03758309]
Activity (HCT-116 [2]): Active
Activity (HCT-116 [3]): Active
Activity (HCT-116 [6]): Active
inhibition in vivo at 20 mg/kg (COLO 205): 106%
Activity (HCT-116 [9]): Active
IC50 (HuP-T3): 280 nM
Activity (HCT-116 [16]): Active
IC50 (LS174T): 7.2 nM
